From ChEMBL document CHEMBL2375256, “Functionalized indoleamines as potent, drug-like inhibitors of isoprenylcysteine carboxyl methyltransferase (Icmt)” (Eur J Med Chem, 2013) come the findings set out here.

In series [1] the target is Protein-S-isoprenylcysteine O-methyltransferase (Homo sapiens, UniProt O60725). Put plainly: Inhibition of recombinant Icmt (unknown origin) expressed in Sf9 cells assessed as transfer of methyl group from [3H]-S-adenosylmethionine to [3H]-biotin-S-farnesyl-L-cysteine after 30 mins. A digest of the protocol: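 Icmt membrane protein was diluted to 0.03 mg/mL in 70 mM HEPES, 100 mM NaCl, 5 mM MgCl2, 3 mM DTT, pH 7.5, and preincubated with inhibitor. The reaction was started with a mix of BFC, SAM and [3H]SAM and run 30 min at 37 °C. It was quenched with excess SAM, captured on streptavidin SPA beads overnight at ambient temperature, and counted. IC50 was taken from % activity versus log concentration, with two independent determinations.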

In series [2] the test system is MDA-MB-231. Put plainly: Antiproliferative activity against human MDA-MB-231 cells after 72 hrs […]. In kind it is functional, cell-based. The conditions noted are these: MDA-MB-231, 72 h.
Series [3] has as its system HepG2. Put plainly: Antiproliferative activity against human HepG2 cells after 72 hrs […]. In kind it is functional, cell-based. As to conditions: HepG2, 72 h.
The subject of series [4] is IMR-90. Put plainly: Antiproliferative activity against human IMR90 cells after 72 hrs […]. It counts as cell-based. The conditions noted are these: IMR-90, 72 h.
Series [5] is described as follows: Half life in rat liver microsomes at 3 uM. It counts as ADME, Microsome. In a few lines:
(§1)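 Compound at 3 µM was incubated with pooled male rat liver microsomes (0.3 mg protein/mL) in 0.1 M phosphate buffer pH 7.4 with 1 mM EDTA. The reaction was started with NADPH (1 mM final) at 37 °C and sampled at 0, 5, 15, 30 and 45 min.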

Series [6] is described as follows: Aqueous solubility of the compound at pH 7.4 after 24 hrs agitation. It counts as physicochemical.
Series [7] deals with PC-3. Put plainly: Antiproliferative activity against human PC3 cells after 72 hrs […]. In kind it is functional, cell-based. As to conditions: PC-3, 72 h.
Series [8] is described as follows: Intrinsic clearance in rat liver microsomes at 3 uM. It counts as ADME, Microsome. The conditions noted are these: read-out: CLH. In a few lines: as §1
On the technique in general: Liver microsomes are vesicles of endoplasmic reticulum, rich in cytochrome P450 enzymes.

In series [9] the test system is MIA PaCa-2. Put plainly: Antiproliferative activity against human MIAPaCa2 cells after 72 hrs by MTT assay. It counts as functional, cell-based. The conditions noted are these: MIA PaCa-2, 72 h. (In general: Formazan colour is commonly taken as a measure of viable cells.)

The structures appear in SMILES notation. In brackets after ≈: the same amount, converted by molar mass.

Protein-S-isoprenylcysteine O-methyltransferase, sequence (O60725 whole entry): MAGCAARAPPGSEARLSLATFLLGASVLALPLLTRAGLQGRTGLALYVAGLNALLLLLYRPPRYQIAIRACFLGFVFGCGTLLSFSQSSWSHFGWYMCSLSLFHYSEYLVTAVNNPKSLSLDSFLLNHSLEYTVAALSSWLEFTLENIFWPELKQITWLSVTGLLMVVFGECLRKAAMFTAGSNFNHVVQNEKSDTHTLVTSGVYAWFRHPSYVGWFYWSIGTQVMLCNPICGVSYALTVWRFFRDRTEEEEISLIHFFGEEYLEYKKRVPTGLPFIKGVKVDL

For `CCCCCCCCn1cc(CN(CC)CC)c2cc(F)ccc21`, the results for the IC50 in [1] and in series [2] were 4.42 µM and 7.36 µM, respectively.
As for `CCCCCCCCn1cc(CN(CC)CC)c2cc(-c3cccc(C)c3)ccc21`, the IC50 in series [3] was found to be 4.9 µM; in series [4], 5.26 µM; in [7], 6.31 µM; in series [2], 5.14 µM. Besides, the half-life at 3 µM in [5] came to 26.9 min. Also, the concentration in solution in series [6] (solubility at 24 h) was 1.1 µM (≈ 0.445 µg/mL). Moreover, the microsomal CLint at 3 µM in series [8] came to 85.8 µL/min/mg.
With `CCCCCCCCn1cc(CN(CC)CC)c2cc(-c3cccc(O)c3)ccc21`, the IC50 stood at 14.9 µM in series [7] and 18.1 µM in series [2].
For `CCCCCCCCn1cc(CN(CC)CC)c2cc(-c3ccc(C#N)cc3)ccc21`, in that order: 6.11 µM and 10.8 µM.
For `CCCCCCCCn1cc(CN(CC)CC)c2cc(-c3ccc(S(C)(=O)=O)cc3)ccc21`, in that order: 4.74 µM and 5.56 µM.
With `CCCCCCCCn1cc(CN(CC)CC)c2cc(-c3ccc(S(=O)(=O)NC)cc3)ccc21`, the half-maximal inhibitory concentration (IC50) in series [2] was 10.2 µM.
Turning to `CCCCCCCCn1cc(CN(CC)CC)c2cc(-c3cccnc3)ccc21`, the IC50 in [4] is 5.52 µM; in [7], 5.84 µM; in series [2] it was 5.5 µM.
For `CCCCCCCCn1cc(CN(CC)CC)c2cc(-c3ccc(N(C)C)nc3)ccc21`, the IC50 in series [1] amounted to 1.63 µM; in [7], 1.92 µM; in series [2], 2.52 µM.
For `CCCCCCCCn1cc(CN(CC)CC)c2cc(-c3ccncc3F)ccc21`, in that order: 0.96 µM, 5.88 µM and 5.14 µM.
As to `CCCCCCCCn1cc(CN(CC)CC)c2cc(-c3cncnc3)ccc21`, the IC50 was found to be 9.84 µM in series [4], 8.47 µM in series [7] and 11.1 µM in series [2].
As for `CCCCCCCCn1cc(CN(CC)CC)c2cc(-c3cnc(C#N)nc3)ccc21`, the half-maximal inhibitory concentration (IC50) is 5.74 µM in [7] and 3.85 µM in series [2].
On to `CCCCCCCCn1cc(CN(CC)CC)c2cc(-c3cnc(N)nc3)ccc21`, for which the IC50 in series [3] stood at 1.65 µM; in [4], 2.65 µM; in [9], 1.6 µM; in series [7] it was 2.55 µM; in series [2], 2.48 µM. Besides, the half-life at 3 µM in series [5] was 11.3 min. For the same compound, in [8], the microsomal CLint at 3 µM is 204 µL/min/mg.
The compound `CCCCCCCCn1cc(CN(CC)CC)c2c(F)cccc21` showed an IC50 in series [2] of 7.5 µM.
For `CCCCCCCCn1cc(CN(CC)CC)c2ccc(F)cc21`, the IC50 turned out to be 2.22 µM in series [1] and 9.14 µM in series [2].
As to `CCCCCCCCn1cc(CN(CC)CC)c2cccc(F)c21`, in [2], the concentration for half-maximal inhibition (IC50) was 8.87 µM.
With `CCCCCCCCn1cc(CC(N)=O)c2cc(-c3cccc(C)c3)ccc21`, the IC50 in series [3] was found to be 19.3 µM; in series [7] it was 21.3 µM; in series [2], 22.1 µM. Further, the half-life at 3 µM in series [5] came to 44.8 min. Besides, the microsomal CLint at 3 µM in series [8] amounted to 53.6 µL/min/mg.

As a reminder, the IC50 is the concentration needed to halve the response being measured. As usually defined, the half-life is how long it takes for the measured level to halve. A higher half-life goes with slow decline. Usually solubility stands for the dissolved amount per volume that the medium holds.
